Sampled rows, rich in hits. Any-hit rate of the full collection: about 0.62%.
AP ELISA ortho – alternative pathway complement inhibition, orthogonal assay; inhibition, % at 5 µM; Human serum alternative complement pathway, LPS-coated ELISA, C3 deposition; tested in compound mixtures; 62,000 tested, 0.08% active;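 active = inhibition above 30% in each of the two pooled mixtures holding the compound, so the lower value exceeds 30%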;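 note: 0% = serum in Mg-EGTA without compound and 100% = EDTA serum blank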
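Assay system: human serum alternative complement pathway, C3 deposition on LPS-coated wells; Dosing: 5 µM per compound in ten-compound mixtures; Detection: Anti-C3 ELISA, OD 450 nm; Buffer or medium: Mg2+-EGTA GVB++ buffer containing human serum at 1:15 dilution; Timing: 1 h at 37 °C; Replication: two different pools per compound.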
A340 absorber – absorbance at 340 nm; AID 708; compound absorbance at 340 nm, fold over control; 65,000 tested, under 10 active; fold change at 10 µM;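 active = at 10 µM dose, initial 340 nm absorbance at least 2 fold that of control wells; inactive = change under 2 fold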;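 note: initial absorbance extrapolated from kinetic A340 decline of NADH oxidation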
HePTP inh – human HePTP phosphatase inhibition. P35236. recombinant HePTP phosphatase activity, OD absorbance. inhibition, % at 20 µM. 110,000 tested, 0.64% active; in the data active = inhibition above about 50%;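 note: plate controls were vehicle for no effect and reference inhibitor for full effect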
Target sequence (P35236 whole entry, looked up): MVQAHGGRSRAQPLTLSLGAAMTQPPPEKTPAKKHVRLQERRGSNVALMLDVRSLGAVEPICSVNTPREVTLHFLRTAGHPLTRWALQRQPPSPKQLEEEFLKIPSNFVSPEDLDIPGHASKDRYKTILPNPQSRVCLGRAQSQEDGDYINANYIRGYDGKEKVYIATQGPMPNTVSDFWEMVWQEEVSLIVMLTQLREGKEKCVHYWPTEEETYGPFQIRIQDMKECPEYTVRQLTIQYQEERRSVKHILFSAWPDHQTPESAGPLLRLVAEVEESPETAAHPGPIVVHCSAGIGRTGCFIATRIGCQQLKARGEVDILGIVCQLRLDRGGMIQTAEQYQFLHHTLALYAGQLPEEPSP
* = called active by the depositor; x = no result given.

SMILES	AP ELISA ortho	A340 absorber	HePTP inh
COc1ccc(OC)c(NC(=O)COc2ccc3ccccc3c2)c1	x	x	4.4
O=C(O)c1ccc(-c2ccc(/C=C3\SC(=S)N(c4ccc([N+](=O)[O-])cc4)C3=O)o2)cc1	x	x	102.6*
O=C1NC(=S)N/C1=C/c1ccc(-c2cc(C(=O)O)ccc2Cl)o1	x	x	103.7*
COc1ccccc1N1C(=O)NC(=O)/C(=C\c2cc3ccccc3n2C)C1=O	x	x	0.4
CSc1nc(-c2ccco2)nn1C(=O)c1cccs1	1.1	1.08	-8.0
COc1ccc(OC)c(NC(=S)NC(NC(=O)c2ccccc2Cl)C(Cl)(Cl)Cl)c1 (stereo unspecified)	x	x	104.0*
COC(=O)CCC(=O)Nc1ccc([N+](=O)[O-])cc1C	x	x	7.8
CC1(C)OC(=O)C(=Cc2ccc(I)o2)C(=O)O1	x	x	102.3*
O=C1OC(c2ccccc2)=C/C1=C/c1ccc(-c2ccc([N+](=O)[O-])cc2Br)o1	x	x	104.2*
O=C(COc1cccc(Cl)c1)N/N=C/c1c(Br)cc(Br)c(O)c1Br	x	x	1.9
C(=N\Nc1nc(N2CCOCC2)nc(N2CCOCC2)n1)/c1ccc2c(c1)OCO2	x	x	-8.5
Cc1ccc(C23CC4CC(CC(C(=O)Nc5ccc(F)cc5F)(C4)C2)C3)cc1	x	x	71.5*
Cc1cc(Br)ccc1OCC(=O)O/N=C(\N)c1ccccn1	x	x	-6.3
CCC1(C)Cc2c(sc3nc(NC)n(C)c(=O)c23)CO1 (stereo unspecified)	35.3*	1.06	2.7
CCOc1ccc(S(=O)(=O)N(CC(=O)NC2CCCCC2)c2ccc(C)cc2)cc1	x	x	8.5
O=C1C(=Cc2ccc(Sc3ccccc3)o2)C(=O)c2ccccc21	x	x	15.9
O=c1c2c3c(sc2n2c(=S)[nH]nc2n1-c1ccccc1)CCCC3	x	x	7.9
O=C1CC(c2ccccc2)CC(O)=C1C=Nc1ccc(F)cc1 (stereo unspecified)	x	x	-15.5
CC(=O)NN1C(=O)/C(=C/c2cc3c(cc2[N+](=O)[O-])OCO3)SC1=S	x	x	92.9*
O=C(Nc1cccnc1)c1ccc(CN(c2ccccc2)S(=O)(=O)c2ccccc2)cc1	x	x	103.9*
CCCOC(=O)c1c(N)sc2c1CCCCC2	x	x	5.2
CCOP(=O)(OCC)C(c1ccco1)N(C)C(=O)C1CC1 (stereo unspecified)	x	x	-6.8
COC(=N)/C(C#N)=C/c1c(O)n(-c2c(Cl)cccc2Cl)c2ccccc12	x	x	-3.3
CN(C)/C=C/C=C/C=C1\CCC/C(=C\C=C\N(C)C)C1=O	x	x	-1.3
O=C1NC(=S)S/C1=C/c1ccc(-c2ccc(C(=O)O)c(Cl)c2)o1	x	x	6.0
SMILES	AP ELISA ortho	A340 absorber	HePTP inh
Cc1ccc(S(=O)(=O)Nc2sc(Cc3ccccc3)c(C)c2C(N)=O)cc1	x	x	8.1
Cc1[nH]c2ccc(Br)cc2c1CC(=O)NNS(=O)(=O)c1ccccc1	x	x	-3.9
O=C1/C(=C\c2ccc(-c3cccc([N+](=O)[O-])c3)o2)SC(=S)N1CCc1ccccc1	x	x	14.6
Cc1ccc(C23CC4CC(CC(C(=O)Nc5cccc(C(=O)O)c5)(C4)C2)C3)cc1	x	x	2.5
C=CCN1C(=O)/C(=C\c2ccc(-c3ccc([N+](=O)[O-])cc3)o2)C(=O)NC1=S	x	x	102.0*
O=C(COc1ccc(Br)cc1)Nc1ccc2oc(-c3ccccc3F)nc2c1	x	x	4.6
CC1CC(Nc2ccccc2)c2ccccc2N1C(=O)c1ccc(Cl)c(Cl)c1 (stereo unspecified)	x	x	9.9
COc1ccc(OC)c(C(c2c(C)[nH]n(-c3ccccc3)c2=O)c2c(C)[nH]n(-c3ccccc3)c2=O)c1	x	x	103.9*
Cc1ccc(SC2CC(=O)N(c3ccccc3C(F)(F)F)C2=O)cc1 (stereo unspecified)	x	x	-5.1
O=C1C(=Cc2ccc(I)o2)C(=O)c2ccccc21	x	x	78.2*
Cc1ccc(OCC(=O)Oc2ccc(C(=O)c3ccccc3)cc2C)c(C)c1	x	x	103.6*
O=C(Nc1ccccn1)c1ccc(CN(c2ccccc2)S(=O)(=O)c2ccccc2)cc1	x	x	11.9
S=c1[nH]nc2c3c4c(sc3n3c(=S)[nH]nc3n12)CCC4	x	x	101.2*
COc1cccc(N2C(=O)CC(N3CCN(C(c4ccccc4)c4ccccc4)CC3)C2=O)c1 (stereo unspecified)	x	x	-29.7
Cc1cc(/C=C2\C(=O)NC(=O)N(c3ccccc3F)C2=O)c(C)n1C	x	x	-3.7
Cc1ccc(C(=O)Nc2cc(C(F)(F)F)cc(C(F)(F)F)c2)cc1	x	x	4.0
CC1=NN(c2ccc(Cl)c(Cl)c2)C(=O)/C1=C/c1ccco1	x	x	5.1
O=C(O)c1ccc(Cl)c(-c2ccc(C=C3C(=O)c4ccccc4C3=O)o2)c1	x	x	104.1*
O=C(COc1ccc(Cl)cc1)Nc1ccc2oc(-c3ccccc3F)nc2c1	x	x	57.1*
Cc1ccc([N+](=O)[O-])cc1/C=C1/C=C(c2ccccc2)OC1=O	x	x	1.1
Cc1csc(-c2cc3ccc(O)c(CN4CC5(C)CC4CC(C)(C)C5)c3oc2=O)n1 (stereo unspecified)	x	x	75.9*
O=C1NC(=O)N(c2ccccc2F)C(=O)/C1=C/c1ccc(I)o1	x	x	67.3*
CCOc1cc(/C=N/NC(=O)c2cccs2)ccc1OC(=O)c1ccc(C)cc1	x	x	4.6
O=C1OC(c2ccccc2F)=N/C1=C\c1ccc(Br)cc1	x	x	8.8
CCOC(=O)c1ccc(NC(=O)CN(c2ccccc2OCC)S(=O)(=O)c2ccccc2)cc1	x	x	103.9*
SMILES	AP ELISA ortho	A340 absorber	HePTP inh
O=C1N=C(N=Nc2c(O)[nH]c3ccccc23)S/C1=C/c1ccc(Br)cc1	x	x	103.4*
CCOC(=O)C(=CNc1cc(OC)c(Cl)cc1OC)C(=O)OCC	x	x	4.1
O=C(O)CCN1C(=O)/C(=C/c2ccc(-c3ccc(Cl)cc3)o2)SC1=S	x	x	102.4*
O=C(Nc1ccc(F)cc1F)c1cc(-c2ccccc2)nc2ccccc12	x	x	2.2
O=C1/C(=C\c2ccc(-c3ccc([N+](=O)[O-])cc3)o2)SC(=S)N1c1ccc(O)cc1	x	x	-5.9
O=C1SC(Nc2ccc(-c3ccccc3)cc2)C(=O)N1c1ccccc1 (stereo unspecified)	x	x	-3.4
O=C(CSc1nc2ccc(N3C(=O)c4ccccc4C3=O)cc2s1)Nc1ccc(F)cc1	x	x	0.2
NC1=NC(=O)/C(=C/c2ccc(-c3ccc([N+](=O)[O-])cc3Br)o2)S1	x	x	100.1*
O=C1C(Cl)=C(N2CCCCC2)C(=O)N1c1ccccc1	-7.4	0.99	-6.2
O=C1N=c2ccccc2=C1N=Nc1nc(O)c(-c2c(O)[nH]c3ccccc23)s1	x	x	66.0*
Cc1oc2c(CN3CC4(C)CC3CC(C)(C)C4)c(O)ccc2c(=O)c1-c1nc2ccccc2s1 (stereo unspecified)	x	x	-6.3
O=C(Nc1cccc(Cl)c1)c1cccc(NC(=S)Nc2ccccc2)c1	x	x	7.5
O=C(O)c1ccc(-c2cc([N+](=O)[O-])ccc2F)o1	x	x	-11.7
O=C(Cc1ccc(F)cc1)Nc1cccc2ccccc12	x	x	103.3*
O=C(Nc1cccc(Cl)c1)c1cccc(NC(=S)Nc2ccc(F)cc2)c1	x	x	103.9*
CC1=C/C(=N\N=C2\NC(=O)C(CC(=O)Nc3ccc(Cl)cc3)S2)CC(C)(C)C1 (stereo unspecified)	x	x	-4.8
COc1ccc(NC(=O)Nc2nnc(CC(C)C)s2)cc1	x	x	3.1
O=C1/C(=C\c2cc3c(cc2[N+](=O)[O-])OCO3)SC(=S)N1c1ccccc1	x	x	-3.0
O=C1CC(N2CCN(c3ccc(F)cc3)CC2)C(=O)N1c1cc(Cl)cc(Cl)c1 (stereo unspecified)	x	x	-2.6
CC1=C(C(=O)OCC(C)C)C(c2ccc(Br)cc2)NC(=O)N1 (stereo unspecified)	x	x	59.6*
COc1cccc(C(=O)NC(NC(=S)Nc2cc(OC)ccc2OC)C(Cl)(Cl)Cl)c1 (stereo unspecified)	x	x	-2.0
COC(=O)c1[nH]c2ccc(Cl)cc2c1NC(=O)CN1CCc2cc(OC)c(OC)cc2C1	9.0	1.03	4.3
O=C(Nc1ccc(Cl)c([N+](=O)[O-])c1)C1CC2CCC1C2 (stereo unspecified)	x	x	43.5
Cc1c(NC(=O)c2ccccc2Br)cccc1-c1nc2ccccc2o1	x	x	-8.0
COC(=O)c1c(NC(=O)C(Cl)Cl)sc2c1CCCCCC2	x	x	1.0
O=C(Cc1ccc(F)cc1F)Nc1cccc2ccccc12	x	x	2.8
